The results in this text go back to ChEMBL document CHEMBL2203145, “Synthesis and structure-activity relationships of tri-substituted thiazoles as RAGE antagonists for the treatment of Alzheimer's disease” (Bioorg Med Chem Lett, 2012).

Assay [1] addresses T1, Advanced glycosylation end product-specific receptor (Homo sapiens, UniProt Q15109). Put plainly: Antagonist activity at human biotinylated RAGE assessed as inhibition of amyloid beta binding at 10 uM after 60 mins by ELISA. The procedure, abridged: (§1)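 Biotinylated protein with Aβ in BSA-containing buffer incubated on a streptavidin-coated plate for 60 min at ambient temperature, then washed with TBS-T. Bound Aβ detected with HRP-conjugated 4G8 antibody (1:1000, TBS-T with 2.5% BSA) for 60 min at ambient temperature. Developed with TMB, stopped with sulfuric acid, absorbance read at 450 nm.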
A general note: ELISA stands for enzyme-linked immunosorbent assay.

The target in assay [2] is T1, Advanced glycosylation end product-specific receptor. Put plainly: Antagonist activity at human biotinylated RAGE assessed as inhibition of amyloid beta binding after 60 mins by ELISA. The method in brief: as §1
For assay [3] the target is unchanged. Put plainly: Antagonist activity at RAGE transfected in CHO cells assessed as inhibition of amyloid beta 42-induced NFkappaB activation at 1 uM after 18 hrs by luciferase reporter gene assay. It counts as functional, cell-based. The procedure, abridged: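 CHO-NF-κB-luciferase cells at 20,000 cells/well in Opti-MEM, incubated overnight, then treated with compound (1 µM) for 18 h at 37 °C with or without 5 µM Aβ42. Cells lysed in passive lysis buffer, lysate mixed with luciferase substrate, relative light units read on a luminometer.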
On the technique in general: Reporter assays use an easily measured gene product as a stand-in for the process of interest.

The target of assay [4] is Advanced glycosylation end product-specific receptor (Mus musculus) (UniProt Q62151). The assay can be described thus: Antagonist activity at RAGE overexpressed in mouse bEND.3 cells assessed as inhibition of FITC-amyloid beta 42 transport across blood-brain barrier at 10 uM by fluorescence assay. It counts as functional, cell-based. The method in brief:
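RAGE-overexpressing bEND.3 cells grown 3–4 days to confluence on inserts to form a tight-junction barrier; TEER taken as resistance minus blank-insert resistance, times insert area. Aβ transport across the monolayer measured with compound at 10 µM; reported as % inhibition.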

Molecules are shown by their SMILES.

Advanced glycosylation end product-specific receptor (Mus musculus), sequence (Q62151 whole entry): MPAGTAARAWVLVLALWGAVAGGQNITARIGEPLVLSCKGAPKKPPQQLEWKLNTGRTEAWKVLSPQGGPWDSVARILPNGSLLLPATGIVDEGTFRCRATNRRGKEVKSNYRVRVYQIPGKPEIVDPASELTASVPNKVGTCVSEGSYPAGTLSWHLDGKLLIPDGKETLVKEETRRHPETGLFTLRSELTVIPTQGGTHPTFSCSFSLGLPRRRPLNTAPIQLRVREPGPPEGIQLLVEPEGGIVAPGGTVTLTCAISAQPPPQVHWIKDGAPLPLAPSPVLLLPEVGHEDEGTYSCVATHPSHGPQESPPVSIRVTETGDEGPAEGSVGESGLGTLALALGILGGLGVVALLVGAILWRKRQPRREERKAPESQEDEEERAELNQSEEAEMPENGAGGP
T1 sequence (Q15109 whole entry): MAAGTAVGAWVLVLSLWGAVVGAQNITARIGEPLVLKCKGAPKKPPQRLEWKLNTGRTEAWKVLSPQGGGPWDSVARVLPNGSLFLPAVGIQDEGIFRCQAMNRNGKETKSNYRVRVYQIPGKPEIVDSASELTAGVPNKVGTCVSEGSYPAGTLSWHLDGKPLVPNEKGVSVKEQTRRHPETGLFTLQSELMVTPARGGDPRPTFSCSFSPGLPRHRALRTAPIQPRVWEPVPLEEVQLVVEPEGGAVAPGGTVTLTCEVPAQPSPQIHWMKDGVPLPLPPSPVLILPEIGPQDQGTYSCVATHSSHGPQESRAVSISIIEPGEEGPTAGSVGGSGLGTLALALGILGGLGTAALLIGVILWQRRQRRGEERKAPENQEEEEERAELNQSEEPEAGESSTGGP

`CCCCc1sc(-c2ccc(OCCCN3CCCCC3)cc2)nc1-c1ccc(Oc2ccc(Cl)cc2)cc1`: the inhibition (commonly the share of the control response that was lost under treatment) in assay [1] amounted to 59.2%; in assay [3], 11.7%; in assay [4] it was 64.3%. Besides, in assay [2], the IC50 (commonly the concentration at which inhibition is half-maximal) came to 1.84 µM.
In the case of `CCCCc1sc(-c2ccc(OCCN3CCOCC3)cc2)nc1-c1ccc(Oc2ccc(Cl)cc2)cc1`, the inhibition in assay [1] came to 22.9%.
Turning to `CCCCc1sc(-c2ccc(OCCN(CC)CC)cc2)nc1-c1ccc(Oc2ccc(Cl)cc2)cc1`, the inhibition in assay [1] is 55.1%; in assay [3] it was 11.3%. Besides, the half-maximal inhibitory concentration (IC50) in assay [2] turned out to be 1.58 µM.
With `CCCCc1sc(-c2ccc(OCCN3CCN(C)CC3)cc2)nc1-c1ccc(Oc2ccc(Cl)cc2)cc1`, the values for the inhibition in assay [1], in assay [3] and in assay [4] were 54.7%, 17.2% and 68.6%, respectively. Moreover, the IC50 in assay [2] came out at 1.21 µM.
In the same order, the values of `CCCCc1nc(-c2ccc(Oc3ccc(Cl)cc3)cc2)sc1-c1ccc(OCCCN(CC)CC)cc1` are 57.1%, 10.3%, 63.5% and 2.01 µM.
Take `CCCCc1sc(-c2ccc(Oc3ccc(Cl)cc3)cc2)nc1-c1ccc(O)cc1`: in assay [1], the inhibition is 0.2%.
Same read-out and setting: then `CCCCc1sc(-c2ccc(Oc3ccc(Cl)cc3)cc2)nc1-c1ccc(OCc2ccccc2)cc1`, with 2.4%.
The same measure, in the same setting: with `CCCCc1sc(-c2ccc(OCCCN(C)C)cc2)nc1-c1ccc(Oc2ccc(Cl)cc2)cc1` the figure was 46.2%.
For the molecule `CCCCc1sc(-c2ccc(OCCCN(CC)CC)cc2)nc1-c1ccc(Oc2ccc(Cl)cc2)cc1`, the values for the inhibition in assay [1] and in assay [4] were 58.9% and 73.3%, respectively. In assay [2], the 50% inhibitory concentration (IC50) amounted to 1.72 µM.
`CCCCc1sc(NC(=O)c2ccc(OCCCN(CC)CC)cc2)nc1-c1ccc(Oc2ccc(Cl)cc2)cc1`: the inhibition in assay [1] was found to be 60.2%. In addition, in assay [2], the IC50 is 5.59 µM.
As to `CCCCc1sc(-c2ccc(Oc3ccc(Cl)cc3)cc2)nc1-c1ccc(OCC2CCCN(CC)C2)cc1` (stereo unspecified), the inhibition came to 55.9% in assay [1] and 68.3% in assay [4]. For the same molecule, the half-inhibitory concentration (IC50) in assay [2] is 1.91 µM.
For `CCCCc1nc(-c2ccc(OCC3CCCN(CC)C3)cc2)sc1-c1ccc(Oc2ccc(Cl)cc2)cc1` (stereo unspecified), the inhibition in assay [1] was determined as 47.7%.
For the molecule `CCCCc1sc(-c2ccc(OCCCN3CCN(C)CC3)cc2)nc1-c1ccc(Oc2ccc(Cl)cc2)cc1`, the inhibition in assay [1] is 59.2%; in assay [3], 3.1%; in assay [4], 64.3%. In assay [2], the IC50 was 1.24 µM.
For `CCCCc1sc(-c2ccc(OCCN(C)C)cc2)nc1-c1ccc(Oc2ccc(Cl)cc2)cc1`, the values for the inhibition in assay [1], in assay [3] and in assay [4] were 51.8%, 2.1% and 66.6%, respectively. For the same molecule, the IC50 in assay [2] turned out to be 3.18 µM.
In the same order, the values of `CCCCc1nc(-c2ccc(Oc3ccc(Cl)cc3)cc2)sc1-c1ccc(OCC2CCCN(CC)C2)cc1` (stereo unspecified) are 53.9%, 4.9%, 61.5% and 1.14 µM.
Regarding `CCCCc1nc(-c2ccc(OCCCN(CC)CC)cc2)sc1-c1ccc(Oc2ccc(Cl)cc2)cc1`, in assay [1], the inhibition was 49.6%.
Regarding `CCCCc1sc(Nc2ccc(OCCCN(CC)CC)cc2)nc1-c1ccc(Oc2ccc(Cl)cc2)cc1`, in assay [1], the inhibition came to 60.9%. Besides, the IC50 in assay [2] was 0.55 µM.
Take `CCCCc1sc(-c2ccc(OCCN3CCCC3)cc2)nc1-c1ccc(Oc2ccc(Cl)cc2)cc1`: the inhibition is 64.2% in assay [1], 2.5% in assay [3] and 39.5% in assay [4]. For the same molecule, the half-maximal inhibitory concentration (IC50) in assay [2] amounted to 0.91 µM.
As to `CCCCc1sc(C(=O)Nc2ccc(OCCCN(CC)CC)cc2)nc1-c1ccc(Oc2ccc(Cl)cc2)cc1`, in assay [1], the inhibition amounted to 48.1%.
`CCCCc1sc(-c2ccc(OCC3CCCN(CC)C3)cc2)nc1-c1ccc(Oc2ccc(Cl)cc2)cc1` (stereo unspecified): the inhibition was determined as 58% in assay [1], 3% in assay [3] and 77.5% in assay [4]. In addition, the IC50 in assay [2] came to 0.66 µM.
`CCCCc1sc(-c2ccc(OCCCN3CCCC3)cc2)nc1-c1ccc(Oc2ccc(Cl)cc2)cc1`: in assay [1], the inhibition was found to be 47.8%.
For the molecule `CCCCc1sc(-c2ccc(OCCN3CCCCC3)cc2)nc1-c1ccc(Oc2ccc(Cl)cc2)cc1`, the results for the inhibition in assay [1], in assay [3] and in assay [4] were 60.1%, 13.5% and 55.3%, respectively. The IC50 in assay [2] was 1.04 µM.
Regarding `CCCCc1sc(-c2ccc(Oc3ccc(Cl)cc3)cc2)nc1-c1ccc(OCCCN(CC)CC)cc1`, the inhibition in assay [1] was determined as 57%; in assay [4], 71.7%. For the same molecule, the IC50 in assay [2] was 1.12 µM.
Consider `CCCCc1sc(-c2ccc(OCCCN3CCOCC3)cc2)nc1-c1ccc(Oc2ccc(Cl)cc2)cc1`, for which the inhibition in assay [1] amounted to 40.6%.
